# Screening data deposited in PubChem by Sanford-Burnham Center for Chemical Genomics.
# G6PDH counter: counter-screen for G6PDH assay hits: L. mesenteroides G6PDH inhibition; AID 1020; Purified L. mesenteroides G6PDH, diaphorase/resazurin coupled fluorescence, 45 min; 200,000 tested, 0.12% active; inhibition, % at 5 µM; in the data active = inhibition above about 50%
# Diaphorase act: diaphorase activation or chemical reduction counter-screen | Diaphorase/resazurin coupled assay, resorufin fluorescence, 16 min; active compounds read high; 1 = vehicle wells, 0 = NADH-free wells | activation factor at 20 µM | 190,000 tested, 0.005% active | AID 1229;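 active = diaphorase activity raised at least twofold by the compound at 20 µM; inactive = activation factor below 2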
#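 Material: Purified diaphorase enzyme from Clostridium kluyveri | Buffer or medium: 50 mM HEPES pH 7.4 with 4.542 mM MgCl2, 0.005% Tween 20 | Times: 16 min enzyme reaction, ambient temperature | Signal: Red resorufin fluorescence at 544/590 nm excitation/emission | Measure: Increased resorufin signal from activators or reducing compounds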
# PfG6PD inh: PfG6PD (Plasmodium falciparum) enzyme inhibition. AID 504690. PfGluPho enzyme, NADPH resazurin-diaphorase fluorescence. 350,000 tested, 0.78% active. inhibition, % at 20 µM;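 active = inhibition reaching at least a set limit at 20 µM in the primary screen, cut at about 59% in these data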;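 note: 0% = DMSO wells with substrate and 100% = DMSO wells lacking glucose-6-phosphate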
# Diaphorase inh: counter-screen for diaphorase-based assays: diaphorase inhibitors and chemical oxidizers; diaphorase resazurin-to-resorufin fluorescence, NADH, 16 min; bacterial (C. kluyveri) enzyme, not human; inhibition, % at 20 µM; 190,000 tested, 0.69% active;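 active = primary screen inhibition at 20 µM above a set limit, cut at about 50% in these data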;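 note: plate controls were DMSO with full reaction for no effect and wells lacking NADH for full effect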
#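 System: Bacterial diaphorase enzyme (C. kluyveri) | Incubation: 16-min room-temperature incubation before reading | Benchmarks: No-NADH positive control and DMSO neutral control | Measured by: Resorufin fluorescence 544/590 nm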
# HKDC1 inhibitor: blocks human hexokinase HKDC1 activity; Q2TB90; recombinant HKDC1, G6PDH/diaphorase resazurin coupled fluorescence; inhibition, % at 20 µM; 340,000 tested, 0.16% active; AID 493160;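 active = inhibition above about 35% when tested at 20 µM, limit read from the data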;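 note: plate controls were DMSO wells with enzyme for no effect and DMSO wells lacking enzyme for full effect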
# Target sequence (Q2TB90 whole entry, looked up): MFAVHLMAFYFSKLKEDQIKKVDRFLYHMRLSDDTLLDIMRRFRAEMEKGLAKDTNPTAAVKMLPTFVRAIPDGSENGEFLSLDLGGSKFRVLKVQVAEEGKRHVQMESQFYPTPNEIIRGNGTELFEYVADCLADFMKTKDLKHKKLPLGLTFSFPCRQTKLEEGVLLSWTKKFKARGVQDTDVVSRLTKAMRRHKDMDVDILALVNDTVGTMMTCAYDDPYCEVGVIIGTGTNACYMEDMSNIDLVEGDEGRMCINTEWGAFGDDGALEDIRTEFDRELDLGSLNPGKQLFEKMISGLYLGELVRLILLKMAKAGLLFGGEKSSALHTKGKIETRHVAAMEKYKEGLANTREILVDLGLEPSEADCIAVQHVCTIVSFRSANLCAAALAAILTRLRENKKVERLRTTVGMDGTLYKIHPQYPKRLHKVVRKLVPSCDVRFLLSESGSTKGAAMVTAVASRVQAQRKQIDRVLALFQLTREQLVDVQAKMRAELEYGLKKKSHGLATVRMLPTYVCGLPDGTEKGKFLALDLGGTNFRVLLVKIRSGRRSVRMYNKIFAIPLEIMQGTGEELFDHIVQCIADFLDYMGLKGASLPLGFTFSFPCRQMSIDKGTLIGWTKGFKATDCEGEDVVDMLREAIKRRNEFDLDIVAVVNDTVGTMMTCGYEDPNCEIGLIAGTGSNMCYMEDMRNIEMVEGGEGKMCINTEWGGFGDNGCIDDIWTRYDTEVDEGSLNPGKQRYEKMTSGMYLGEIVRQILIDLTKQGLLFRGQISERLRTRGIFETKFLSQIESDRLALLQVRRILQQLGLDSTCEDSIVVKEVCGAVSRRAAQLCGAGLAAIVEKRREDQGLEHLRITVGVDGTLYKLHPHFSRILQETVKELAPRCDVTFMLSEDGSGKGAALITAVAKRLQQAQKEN
#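 Test system: recombinant HKDC1 (HK5) hexokinase enzyme, produced in-house; Amount: enzyme 5 µg/mL final; Buffer or medium: Tris pH 8.0 buffer with MgCl2, Tween-20, BSA, BME; Reagent: glucose and ATP substrates; Doses: 20 µM test compound, 1% DMSO; Incubation: 90 min reaction incubation at room temperature, dark; Detection: resorufin fluorescence at 613 nm.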
# PfGluPho conf: confirmation of Plasmodium falciparum G6PD inhibitors; shares compounds with PfG6PD inh; inhibition, % at 20 µM; 2,400 tested, 34% active; recombinant PfGluPho, NADPH-diaphorase-resazurin fluorescence;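 active = inhibition of at least 50% at 20 µM in any single replicate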;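 note: 0% = DMSO with substrate and 100% = DMSO lacking glucose-6-phosphate substrate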
# Diaph ctr 10uM: counter-screen for P. falciparum G6PD inhibitors: diaphorase inhibitors, oxidizers. shares compounds with PfG6PD inh. diaphorase-coupled resazurin reduction, fluorescence, NADPH 10 uM. inhibition, % at 20 µM. 820 tested, 39% active;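 active = average inhibition reaching 50% or more with the compound at 20 µM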;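 note: resorufin red fluorescence formed as diaphorase reduces resazurin using NADPH; 0% = DMSO with enzyme and 100% = DMSO without enzyme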
# Diaph ctr 30uM: counter-screen for P. falciparum G6PD inhibitors: diaphorase inhibitors, oxidizers. inhibition, % at 20 µM. shares compounds with PfG6PD inh. Diaphorase/resazurin coupled assay, resorufin fluorescence, 30 uM NADPH. 820 tested, 29% active;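 active = inhibition averaging 50% or more, tested at 20 µM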;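 note: 0% = DMSO with enzyme and 100% = DMSO wells lacking diaphorase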
# The depositor's hits bear a star; / = no result shown. This is a sample that favours compounds with a hit; in the whole collection about 1.2% have one here.
SMILES,G6PDH counter,Diaphorase act,PfG6PD inh,Diaphorase inh,HKDC1 inhibitor,PfGluPho conf,others
O=C(O)C(Cc1ccccc1)N1C(=O)C=CC1=O (configuration not stated),/,/,90.0*,/,/,84.9*,Diaph ctr 10uM=18.2;Diaph ctr 30uM=1.9
O=C(O)CC(C(=O)Nc1ccc(F)cc1)C1CCCO1 (configuration not stated),/,/,-0.8,/,-4.6,/,
COc1cc(NCCCn2ccc(NC(=O)OCc3ccccc3)nc2=O)cc(OC)c1OC,/,/,79.8*,/,17.9,74.1*,Diaph ctr 10uM=-4.1;Diaph ctr 30uM=4.7
CC1C(=O)N(Cc2cn(CC3CCCCC3)nn2)CCS(=O)(=O)N1Cc1ccc(-c2cccc(CO)c2)cc1 (configuration not stated),/,/,8.9,/,/,/,
CC(C)Nc1ccc(Nc2ccnc3cc4ccccc4cc23)cc1,/,/,65.3*,/,2.5,18.8,
Cc1cc(C(=O)CSc2nnc(-c3ccco3)o2)c(C)n1Cc1ccco1,0.5,0.9,17.9,11.8,1.3,/,
CCOC(=O)c1ccc(S(=O)(=O)Nc2cc(S(=O)(=O)N3CCOCC3)ccc2O)cc1,/,/,59.9*,/,-14.2,9.7,
O=[N+]([O-])c1ccccc1/C=C/C=N/n1c(-c2ccc(Cl)cc2)n[nH]c1=S,-0.6,0.8,4.2,21.5,-30.6,/,
O=[N+]([O-])c1ccc2nc(-c3ccc(Cl)cc3)n(OCc3ccccc3)c2c1,1.6,0.9,121.6*,8.6,7.8,-1.1,
O=C(COC(=O)Cn1cnc2ccccc2c1=O)Nc1ccccc1Sc1ccc(Cl)cc1,-8.6,0.8,71.1*,23.0,8.1,37.9,
COc1ccc(NC(=O)Cc2c[nH]c3ccccc23)cc1S(=O)(=O)N1CCOCC1,2.1,0.9,12.6,8.2,-2.1,/,
S=c1[nH]nc(-c2ccncc2)n1/N=C/C=C/c1ccccc1,/,/,26.5,/,-0.8,/,
Clc1ccccc1-c1nnc2sc(-c3ccc4c(c3)OCO4)nn12,-51.2,1,62.6*,1.8,-0.3,40.9,
CN1/C(=N\O)c2cccc3cccc1c23,44.8,0.7,76.2*,33.4,9.1,46.2,
CC1=C(C(=O)N2CCOCC2)CC(CC(=O)NC2CCCCC2)C(=O)N1Cc1ccc(C(C)(C)C)cc1 (configuration not stated),/,/,0.0,/,/,/,
CC(C)(C)c1csc(NC(=O)CSc2nc3ccccc3c(=O)[nH]2)n1,4.7,1.1,-19.7,-7.8,-4.0,/,
Cc1cc(C(=O)O)ccc1-n1c(C)cc(/C=C(/C#N)C(=O)Nc2ccccc2)c1C,-0.1,0.9,8.5,8.1,-3.9,/,
COc1ccc(Cl)cc1S(=O)(=O)N1CCN=C1Cc1ccccc1,/,/,18.9,/,-3.7,/,
O=S(=O)(Nc1c(O)ccc2ccccc12)c1cccc2ccccc12,/,/,84.3*,/,28.5,44.3,
CCn1cc(/C=C(\NC(=O)c2cc(OC)c(OC)c(OC)c2)C(=O)N2CCOCC2)c2ccccc21,/,/,-2.7,/,/,/,
O=C(CCc1ccc(O)c(O)c1)N/N=C/c1ccc2c(c1)OCO2,/,/,61.9*,/,5.1,34.0,
COc1ccc(NC(=O)C2C(=O)N(CCO)C3(C)CC2c2ccccc2O3)cc1 (configuration not stated),3.3,0.9,69.2*,11.1,-3.5,18.0,
Cc1nc2c(=O)[nH]c(=S)n(C)c2nc1C,5.3,1,65.4*,2.4,-20.2,35.1,
CC1(C)CC2(CC(c3ccccc3F)c3ccc(O)c(O)c3O2)NC(=S)N1 (configuration not stated),29.3,0.3,66.1*,67.7*,7.5,70.3*,Diaph ctr 10uM=23.4;Diaph ctr 30uM=13.4
CCN(CC)c1ccc2c(C)c(Cl)c(=O)oc2c1,11.5,0.7,5.4,26.9,9.1,/,
SMILES,G6PDH counter,Diaphorase act,PfG6PD inh,Diaphorase inh,HKDC1 inhibitor,PfGluPho conf,others
NC(=S)N/N=C/c1ccc(-c2cc(Cl)c(Cl)cc2Cl)o1,12.7,1,25.3,-3.9,-4.5,/,
Cc1ccc(CNc2ccc(O)cc2)cc1,-31.1,0.5,86.0*,52.9*,17.7,63.9*,Diaph ctr 10uM=20.2;Diaph ctr 30uM=21.7
O=C(N/N=C/c1cccc(O)c1)C(=O)N1CCCCCC1,/,/,-13.2,/,3.8,/,
Cc1cccc(OCC(=O)N/N=C/c2cc([N+](=O)[O-])ccc2N2CCOCC2)c1,-1.1,0.7,118.3*,26.2,-0.2,68.1*,Diaph ctr 10uM=57.1*;Diaph ctr 30uM=58.8*
Nc1nc(=S)c2[nH]c(=S)[nH]c2[nH]1,/,/,67.2*,/,-1.8,20.6,
Cc1cc(C(=O)C(C)OC(=O)c2ccc(NC(=O)CC#N)cc2)c(C)n1-c1ccc(OC(F)F)cc1 (configuration not stated),/,/,8.8,/,-4.0,/,
Oc1cccc(C=Nc2cccc3ccccc23)c1O,/,/,45.0,/,16.6,/,
Cc1cc(C)c(NC(=S)NCC2CCN(C(C)c3ccccc3)C2)c(C)c1 (configuration not stated),0.6,0.9,84.5*,6.0,-9.2,75.7*,Diaph ctr 10uM=0.3;Diaph ctr 30uM=-2.5
Cc1ccc(NC(=O)c2cc(N3C(=O)C=CC3=O)ccc2N2CCOCC2)cc1Cl,-2.6,0.9,74.1*,6.5,-4.7,102.0*,Diaph ctr 10uM=-28.1;Diaph ctr 30uM=-22.1
Oc1ccccc1NCC(O)Cn1ccc2ccccc21 (configuration not stated),39.8,0.7,65.8*,25.2,23.4,28.4,
c1csc(-c2nn3c(C4COc5ccccc5O4)nnc3s2)c1 (configuration not stated),2.6,1,59.2*,1.7,-5.2,8.6,
Cc1ccc(NC(=O)CCCn2nc(C)c3c(C)n(-c4ccccc4)nc3c2=O)cc1C,/,/,63.5*,/,1.6,27.4,
C=CCN1C(=O)C(=Cc2ccc3c(c2)CCC3)SC1=S,/,/,7.3,/,/,/,
O=C(CCCSc1ccc(Cl)cc1)Nc1cc(S(=O)(=O)N2CCOCC2)ccc1O,/,/,73.8*,/,-7.0,24.7,
O=C(C[C@H]1C[C@H]2c3cc(NS(=O)(=O)c4ccc(F)cc4)ccc3O[C@H]2[C@H](CO)O1)NCc1ccncc1,/,/,7.5,/,/,/,
CCc1ccc(OCC(=O)N/N=C/c2cc([N+](=O)[O-])ccc2N2CCOCC2)cc1,-15.6,0.8,95.9*,19.4,12.4,56.3*,Diaph ctr 10uM=48.9;Diaph ctr 30uM=34.0
CCOC(=O)C(C)On1c(-c2ccc(Cl)cc2)nc2ccc([N+](=O)[O-])cc21 (configuration not stated),-3.4,0.7,75.8*,29.2,2.4,8.5,
N#CC1=C2CCCCC2(O)NC1=O (configuration not stated),/,/,4.5,/,/,/,
CN1CCn2cnc(C(=O)Nc3ccc(Cl)cc3)c2C1=O,/,/,-3.1,/,/,/,
COc1cccc(NC(=O)c2cnn(-c3ccccc3)c2C)c1,/,/,63.4*,/,-1.2,22.1,
COc1ccccc1NS(=O)(=O)c1cc(NC(=S)NCCN2CCOCC2)ccc1N1CCOCC1,2.4,1,66.4*,3.9,-7.1,40.2,
